# MEKK2mut PB1 HTS: signal of MEK5 binding to mutant human MEKK2 PB1 domain | bead flow cytometry, Alexa488-MEK5 binding to MEKK2 mutant | percent response, % at 10 µM | 0.35% of 290,000 active; in the data active means percent response above about 24%, passing the limit was not always enough
# MEKK2wt PB1 HTS: raises or lowers MEK5 binding to wildtype human MEKK2 PB1 domain | 1.1% of 290,000 active | binding response (% of control), % at 10 µM | bead flow cytometry, Alexa488-MEK5 binding to MEKK2 WT; actives lie on both sides; in the data active means binding response below about 67% or above about 130%
# MEKK3 PB1 HTS: modulators (inhibitors or enhancers) of MEK5 binding to human MEKK3 PB1 domain; Q99759; bead-based flow cytometry, Alexa488-MEK5 binding to MEKK3; actives lie on both sides; 0 = blocked by unlabeled MEK5, 100 = vehicle; binding response (% of control), % at 10 µM; 1.4% of 290,000 active; AID 1529;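 active means binding response more than 3 SD above or below the average of its plate-row segment, actives on both sides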;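 further: Alexa488 bead fluorescence after subtracting the streptavidin-only scavenger bead signal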
# Target sequence (Q99759 whole entry, looked up, the tested form may be a part): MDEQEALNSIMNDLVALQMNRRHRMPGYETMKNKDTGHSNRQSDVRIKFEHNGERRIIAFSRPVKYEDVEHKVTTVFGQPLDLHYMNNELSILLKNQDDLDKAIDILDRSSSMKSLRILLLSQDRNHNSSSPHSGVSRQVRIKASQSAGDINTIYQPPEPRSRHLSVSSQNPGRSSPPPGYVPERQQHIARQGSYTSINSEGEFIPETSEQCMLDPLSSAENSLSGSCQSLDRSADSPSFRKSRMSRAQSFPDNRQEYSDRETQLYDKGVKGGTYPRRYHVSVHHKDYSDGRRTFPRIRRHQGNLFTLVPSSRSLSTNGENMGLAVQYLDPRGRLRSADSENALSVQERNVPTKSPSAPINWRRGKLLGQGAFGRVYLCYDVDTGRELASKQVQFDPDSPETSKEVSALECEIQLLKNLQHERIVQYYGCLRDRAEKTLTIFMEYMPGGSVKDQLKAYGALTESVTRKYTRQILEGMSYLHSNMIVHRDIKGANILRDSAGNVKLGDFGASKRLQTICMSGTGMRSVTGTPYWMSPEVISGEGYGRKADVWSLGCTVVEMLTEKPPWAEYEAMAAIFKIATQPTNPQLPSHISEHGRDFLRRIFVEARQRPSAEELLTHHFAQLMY
# Arrestin-AP2 inh: inhibitors of human beta-arrestin and AP2 interaction; 0.31% of 340,000 active; AID 504490; inhibition, % at 10 µM; FITC-arrestin peptide / GST-AP2 beads, flow cytometry; AP2 beta2 appendage carries R879A mutation;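 active means inhibition above a set limit, near 3 SD of compounds lacking own fluorescence, cut at about 54% in these data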;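 further: plate controls were DMSO wells for no effect and 5 µM unlabelled arrestin peptide for full effect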
#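 Material – GST-tagged AP2 beta2-adaptin appendage (R879A) on 4 µm glutathione beads · Probe or stimulus – fluorescein-tagged arrestin peptide at 50 nM final · Timing – 12 min plus 1 h, RT · Detection – bead flow cytometry, FITC channel · Read-out basis – inhibition as reduced fluorescein signal on beads, percent · Medium – PBS plus Tween 20 (0.05%) and BSA (0.1%)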
# MEKK2wt confirm: raises or lowers MEK5 binding to wildtype human MEKK2, retest; 2.4% of 5,900 active; AID 1892; shares compounds with MEKK3 PB1 HTS; binding response (% of control), % at 10 µM; bead flow cytometry, Alexa488-MEK5 binding to MEKK2 WT; actives lie on both sides; in the data active means binding response below about 16% or above about 210%; inactive means in between
# MEKK2mut-MEK5: signal of MEK5 binding to mutant human MEKK2, retest. shares compounds with MEKK3 PB1 HTS. bead flow cytometry, Alexa488-MEK5 binding to MEKK2 mutant. percent response, % at 10 µM. 2% of 5,900 active. AID 1893; in the data active means percent response mostly above about 71%, no sharp cut-off; inactive means mostly below about 38%;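 further: higher means compound restores mutant binding toward wildtype level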
# MEKK3-MEK5 inh: confirmation of inhibitors of MEK5 binding to human MEKK3; shares compounds with MEKK3 PB1 HTS; binding response (% of control), % at 10 µM; 1.8% of 5,900 active; bead flow cytometry, Alexa488-MEK5 binding to MEKK3; stronger effect = lower value;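 active means binding response below 72% of control, or above a set upper limit, though filed actives all read lower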;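 further: 100% = DMSO only wells and 0% = binding blocked by excess unlabeled MEK5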
# * = called active by the depositor; . = no result given; [ ] = dose if it differs, or a comment. This is a sample that favours compounds with a hit; in the whole collection about 2.3% have one here.
SMILES,MEKK2mut PB1 HTS,MEKK2wt PB1 HTS,MEKK3 PB1 HTS,Arrestin-AP2 inh,MEKK2wt confirm,MEKK2mut-MEK5,MEKK3-MEK5 inh
CCCNC(=S)N1CC2(C)CN(C(=O)C(=O)OCC)CC(C)(C1)C2=O,-5,99,102,-15,.,.,.
O=C(CSc1n[nH]c(=O)[nH]c1=O)c1ccccc1[N+](=O)[O-],-33,70,64*[inhibitor],2,102,3,107
CCCN1CCC(=O)N([C@H](CSc2ccc(C)cc2)c2ccccc2)CC1,20,157*,115,10,174,40,100
COc1ccc2[nH]c(=O)c(CNC3CCCCC3)cc2c1,-8,87,78*[inhibitor],10,91,-14,85
CN1CCN(CCC(=O)Nc2ccc(C3CCCC3)cc2)CC1,26,142*,92,-9,110,5,107
Cc1ccc(Cn2c(=O)sc3ccccc3c2=O)cc1,2,101,98,-6,.,.,.
CC(C)(C)OC(=O)C[C@@H]1C/C=C\C[C@H](CC(=O)N[C@@H](CO)Cc2ccccc2)C(=O)N[C@H](C(C)(C)C)COC1=O,.,.,.,-1,.,.,.
CC(C(=O)NCCS(=O)(=O)c1ccc(Cl)cc1)S(=O)(=O)c1ccc(Cl)cc1 (stereo not given),2,104,108,11,.,.,.
CCn1cc(C=C2C(=O)c3ccccc3C2=O)c2ccccc21,-4,33*[inhibitor],68,9,39,-26,84
COc1ccc(CCN2CCCC(CN(C)Cc3cc(Cl)c(O)c(OC)c3)C2)cc1 (stereo not given),25*,135*,112,-13,132,24,107
CN(C(=O)NC(=O)C1=C(N2CCOCC2)/C(=C/c2ccccc2)CC1)S(C)(=O)=O,-28,-2.0*[inhibitor],2.0*[inhibitor],-14,107,9,102
CCOc1ccc(N=C(NN)c2ccc3ccccc3n2)cc1,0,105,120,-3,.,.,.
OCC1(Cc2cccc(C(F)(F)F)c2)CCN(Cc2cc3ccccc3o2)CC1,8,122,106,-5,.,.,.
CCOC(=O)c1cc2cc([N+](=O)[O-])ccc2oc1=O,-28,76,75*[inhibitor],29,102,7,100
O=C(c1ccoc1)N1CCC2(CC1)Oc1ccc(Cl)cc1C(=O)C21CC(c2ccccc2)=NO1 (stereo not given),2,53,45*[inhibitor],28,99,-3,103
CCS(=O)(=O)N1CCC(C(=O)NCCC2=CCCCC2)CC1,-6,79,73*[inhibitor],0,96,-3,100
Cc1ccc(NC(=O)NNC(=O)c2cccs2)cc1,0,94,71*[inhibitor],13,102,0,106
C#CCOCCOCCOCCNc1nc(N2CCN(C(=O)[C@H](CCCCN)n3cc(CN)nn3)CC2)nc(N2CCN(C(=O)[C@H](CCCN=C(N)N)n3cc(C(N)[C@H](C)CC)nn3)CC2)n1 (stereo not given in full),.,.,.,13,.,.,.
O=C(c1ccoc1)N1CCC2(CC1)Oc1ccc(Cl)cc1C(=O)C21CC(c2cccnc2)=NO1 (stereo not given),3,100,103,-3,.,.,.
CCOC(=O)Cc1csc(NC(=O)COc2ccc(N(C)S(=O)(=O)c3ccc(C)cc3)cc2)n1,9,116,128*,-1,104,3,107
O=C(O)c1ccccc1C(c1ccccc1)c1ccccc1O (stereo not given),.,.,.,-10,.,.,.
COc1cc(OC)c2c(-c3ccccc3)cc(=O)oc2c1C(CCN1CCCC(C)C1)c1ccc2c(c1)OCO2 (stereo not given),26*,183*,123,5,169,35,105
Cc1ccc(Nc2nnc(SCC(=O)c3ccc(Br)s3)s2)c(C)c1,2,94,72*[inhibitor],-10,97,-8,99
CCOC(=O)c1cc(C#N)c(SCC(=O)c2cc(C#N)c(SC)nc2C)[nH]c1=O,-14,80,74*[inhibitor],-3,102,-4,101
N#Cc1ccc2[nH]c(CO)c(-c3ccccc3)c2c1,-21,-13*[inhibitor],0.0*[inhibitor],39,106,-2,106
SMILES,MEKK2mut PB1 HTS,MEKK2wt PB1 HTS,MEKK3 PB1 HTS,Arrestin-AP2 inh,MEKK2wt confirm,MEKK2mut-MEK5,MEKK3-MEK5 inh
COc1ccc(C(C)C)cc1S(=O)(=O)N1CCN(C)CC1,10,133,133*,24,112,3,107
Cc1ccc(C)c(N2CCN(C(=O)c3ccc(CSc4nc5ccncc5[nH]4)cc3)CC2)c1,-13,2.0*[inhibitor],1.0*[inhibitor],2,102,4,101
O=C(Nc1cccc(Cl)c1)c1cnccn1,1,99,105,32,.,.,.
O=C(C[n+]1ccccc1)N/N=C/c1cccc(Cl)c1Cl,-2,66*[inhibitor],88,12,109,4,104
Cn1c(SCC(=O)N2CCN(S(=O)(=O)c3ccccc3)CC2)nc2ccccc21,6,108,109,23,.,.,.
Cc1n[nH]c(=O)nc1N/N=C/c1ccc(O)c([N+](=O)[O-])c1,1,107,129*,12,99,0,102
NC(N)=N/N=C/c1ccc2cccc(OCc3ccccc3)c2n1,31,148*,104,-9,2.0*[inhibitor],-47,2.0*
O=C(NCCc1ccccc1)c1ccc(NCC2CCCO2)c([N+](=O)[O-])c1 (stereo not given),-10,95,93,-19,.,.,.
Cc1csc(SCC(=O)NCc2ccccc2)n1,-1,102,101,9,.,.,.
CC1(C)Cc2c(C#N)c(N)sc(=S)c2CS1,-21,56*[inhibitor],85,10,79,-10,97
COC(=O)CCC(=O)OC1(C)C(=O)C2=CN(C3CCCC3)C(c3ccc(OC)cc3)=CC2=C(Br)C1=O (stereo not given),-23,-8.0*[inhibitor],47*[inhibitor],32,88,0,88
COc1cc(/C=C/C(=O)Nc2ccc(C(C)=O)cc2)cc(OC)c1OC,-1,92,88,4,.,.,.
N=c1n(Cc2ccc(Cl)cc2)c2ccccc2n1CC(O)COc1ccccc1 (stereo not given),3,142*,86,9,149,47,105
COc1cc(OC)c2c(-c3ccccc3)cc(=O)oc2c1C(CCN1CCCCC1)c1ccc2c(c1)OCO2 (stereo not given),28*,177*,94,-8,147,47,104
Cc1ccc(SCC(=O)NCC2CCCO2)cc1 (stereo not given),-10,94,96,-11,.,.,.
CCOc1ccccc1NC(=O)CSc1nnc2ccc(-c3cccnc3)nn12,-28,74,66,10,.,.,.
O=C(c1cn(-c2ccccc2)nc1-c1cccnc1)N1CCN(S(=O)(=O)c2ccc(Cl)cc2)CC1,.,.,.,8,.,.,.
O=C(/C=C/c1cccc([N+](=O)[O-])c1)NCCSCc1ccc(Cl)cc1,0,109,144*,3,96,-4,105
CCC(=O)N(C)CCc1cc2c(c(OC)c1/C=N/NC(=O)c1ccccc1O)OCO2,1,108,119,-17,.,.,.

# Assay outcomes as filed in PubChem BioAssay.
